Assay results from different studies.
Each line is one published result; the experiments were not run side by side.
Target: Casein kinase I isoform epsilon (CSNK1E, Homo sapiens, UniProt P49674)

O=C1Nc2ccc(Cl)cc2C1=Cc1cc(Cl)c(O)c(Cl)c1  remaining activity (enzyme activity; 0.5 µM): 66.6%
Cn1c2c(c3ccc(Cl)c(Cl)c31)C(C#N)C(C)(C)NC2=O (stereo not shown)  ΔTm (thermal stability; DSF; 10 µM): 1.3 °C
CCN1/C(=C/C(C)=O)Sc2ccc(OC)cc21  remaining activity (enzyme activity; 0.5 µM): 60.1%
O=C(N1CCS(=O)(=O)CC1)N1C[C@H](c2ccc(OC(F)(F)F)cc2)C[C@H](c2nc(C3CC3)no2)C1  remaining binding (cell-free assay; competition with immobilised ligand; 1 µM): 100%
Cn1c2c(Cl)c(Cl)ccc2c2cc[nH]c(=O)c21  ΔTm (thermal stability; DSF; 10 µM): 1 °C
COc1cc2ncnc(Nc3ccc(Oc4ccccc4)c(C)c3C)c2cc1OC  inhibition (enzyme activity; inhibitor; 1 µM): 0%
CCOC(=O)c1cc2cc(-c3cc(C(=O)NCc4ccc(C(=O)O)cc4)nn3C)ccc2[nH]1  remaining binding (cell-free assay; competition with immobilised ligand; 0.1 µM): 100%
CCN(CC)CCNC(=O)c1c(C)[nH]c(/C=C2\C(=O)Nc3ccc(Cl)cc32)c1C  remaining activity (enzyme activity; inhibitor; 0.5 µM): 46.7%
CC(C)(O)c1cncc(-c2nc3ccc(F)cc3n2C2CC2)c1  remaining binding (cell-free assay; competition with immobilised ligand; 1 µM): 100%
CCCS(=O)(=O)Nc1ccc(F)c(C(=O)c2c[nH]c3ncc(-c4ccc(Cl)cc4)cc23)c1F  inhibition (enzyme activity; inhibitor; 1 µM): < 10%
CC/C(=N\NC(=O)NCc1cccc(O)c1)c1ccc(O)c(C)c1O  inhibition (enzyme activity; inhibitor; 0.1 µM): 3.6%
Cc1sc(C(=O)NC2COC2)cc1-n1cc(NC(=O)Nc2c(F)cccc2Cl)cn1  remaining activity (enzyme activity; inhibitor; 10 µM): 97.9%
CN([C@@H]1CCc2c(CC(=O)O)c3ccccc3n2C1)S(=O)(=O)c1ccc(F)cc1  remaining binding (cell-free assay; competition with immobilised ligand; 1 µM): 90%
O=C(Nc1cnn(-c2csc(C(=O)NC3COC3)c2)c1)Nc1ccccc1Cl  remaining activity (enzyme activity; inhibitor; 5 µM): 89.6%
Cc1ccc(NC(=O)c2ccc(CN3CCN(C)CC3)cc2)cc1Nc1nccc(-c2cccnc2)n1  activity vs control (enzyme activity; inhibitor; 0.5 µM): 92.4%
O=C(Nc1cccnn1)N1CC(C/C=C/c2cncc(Oc3ccc(C(F)(F)F)cn3)n2)C1  remaining binding (cell-free assay; competition with immobilised ligand; 1 µM): 100%
COc1cc2c(N3CCN(C(=O)Nc4ccc(OC(C)C)cc4)CC3)ncnc2cc1OCCCN1CCCCC1  remaining signal (cell-free assay; 0.5 µM): 99.1%
CN(C)CC#Cc1ccc(OCCCc2sc(N3CCc4cccc(C(=O)Nc5nc6ccccc6s5)c4C3)nc2C(=O)O)c(F)c1  remaining binding (cell-free assay; competition with immobilised ligand; 1 µM): 86%
CC(C)(C)c1nc(-c2cccc(NS(=O)(=O)c3c(F)cccc3F)c2F)c(-c2ccnc(N)n2)s1  remaining activity (enzyme activity; inhibitor; radiometric; 1 µM): 89%
O=C(O)c1cc(-c2ccc(C3CCNCC3)cc2)c2ccc(-c3ccc(C(F)(F)F)cc3)cc2c1  remaining binding (cell-free assay; competition with immobilised ligand; 1 µM): 100%
CC1(C)NC(=O)c2[nH]c3c(Cl)c(Cl)ccc3c2C1C#N (stereo not shown)  ΔTm (thermal stability; DSF; 10 µM): 1.8 °C
O=c1cc(-c2cccc3c2Sc2ccccc2S3)oc(N2CCOCC2)c1  remaining activity (enzyme activity; inhibitor; 0.5 µM): 104%
